We go through one compound from ChEMBL document CHEMBL4818983, “Structure-activity relationship and hypoglycemic activity of tricyclic matrines with advantage of treating diabetic nephropathy” (Eur J Med Chem, 2020).

Activity calls are given as the source filed them. No cut-off for these calls is given here.

The test system of experiment [1] is L6. Description: Increase in glucose consumption in rat L6 cells after 24 hrs by glucose oxidase assay. The class given is functional, cell-based. Put shortly: (§1)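 L6 myotubes treated with DMSO, compound or RGZ (20 μM) at the indicated concentrations for 24 h. Culture supernatants assayed for glucose consumption and lactate release; lysed cells assayed for ATP, normalized to protein. Mean ± SD of 3 independent experiments vs DMSO.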

The test system of experiment [2] is L6. The experiment is described as follows: Induction of glycolysis in rat L6 cells assessed as reduction in cellular ATP production at 10 to 40 uM measured after 24 hrs. The class given is functional, cell-based. Particulars: dose 10-40 µM. Put shortly:
as §1

On to `CCCC[C@@H]1[C@H]2CCCN3CCC[C@@H](CN1S(=O)(=O)c1ccc(C(F)(F)F)cc1)[C@@H]23`, for which the Activity result in the experiment with L6 [1] was “Dose-Dependent Effect”. In addition, the outcome with L6 [2] was Active.
